Measurements reported in ChEMBL document CHEMBL1124850, “Synthesis and antibacterial activity of thiazolo-, oxazolo-, and imidazolo[3,2-a][1,8]naphthyridinecarboxylic acids” (J Med Chem, 1990).
≈ marks a conversion by molar mass, not a printed value.

Columns and labels:
Nucleic Acid = test: Inhibitory effect on DNA gyrase supercoiling activity from Escherichia coli K-12 C600; format: functional
Klebsiella pneumoniae = test: Activity against Klebsiella pneumoniae (PCI-602); format: functional
How it was run: (§1)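 Agar dilution MIC: serial 2-fold dilutions in Mueller-Hinton agar, inoculum about 10^6 CFU/mL, incubated at 37 °C for 18 h. The MIC is the lowest concentration that prevents visible bacterial growth.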

[1] = system: Staphylococcus epidermidis; test: Activity against Staphylococcus epidermidis (IAM 1296); format: functional; how it was run: as §1
Staphylococcus aureus [2] = test: Activity against Staphylococcus aureus (FDA207PJC-1); format: functional; how it was run: as §1
Escherichia coli [3] = test: Activity against Escherichia coli (K-12 C600); format: functional; how it was run: as §1
Bacillus subtilis = test: Activity against Bacillus subtilis (ATCC 6633); format: functional; how it was run: as §1
Staphylococcus aureus [4] = test: Activity against Staphylococcus aureus (IID 803); format: functional; how it was run: as §1
Klebsiella aerogenes = test: Activity against Enterobacter aerogenes (ATCC 13048); format: functional; how it was run: as §1
Pseudomonas aeruginosa = test: Activity against Pseudomonas aeruginosa (E-2); format: functional; how it was run: as §1
[5] = system: Pseudomonas cepacia (Burkholderia cepacia); test: Activity against Pseudomonas cepacia (IID-1341)
Enterococcus faecalis = test: Activity against Streptococcus faecalis (IID 682); format: functional; how it was run: as §1
[6] = system: Acinetobacter calcoaceticus; test: Activity against Acinetobacter calcoaceticus (AC54); format: functional; how it was run: as §1
Escherichia coli [7] = test: Activity against Escherichia coli (KC-14); format: functional; how it was run: as §1
Burkholderia cepacia = test: Activity against Pseudomonas cepacia (IID-1341); format: functional; how it was run: as §1

Compound	IC50 (Nucleic Acid)	MIC (Klebsiella pneumoniae)	MIC [1]	MIC (Staphylococcus aureus [2])	MIC (Escherichia coli [3])	MIC (Bacillus subtilis)	MIC (Staphylococcus aureus [4])	MIC (Klebsiella aerogenes)	MIC (Pseudomonas aeruginosa)	MIC [5]	MIC (Enterococcus faecalis)	MIC [6]	MIC (Escherichia coli [7])	MIC (Burkholderia cepacia)
CC1COc2c(C(=O)O)c(=O)c3cc(F)c(N4CCN(C)CC4)nc3n21 (centres undefined)	6.11 mg/L (≈ 16.9 µM)	0.78 mg/L (≈ 2.15 µM)	> 25 mg/L	12.5 mg/L (≈ 34.5 µM)	12.5 mg/L (≈ 34.5 µM)	3.13 mg/L (≈ 8.64 µM)	12.5 mg/L (≈ 34.5 µM)	6.25 mg/L (≈ 17.2 µM)	> 25 mg/L	> 25 mg/L	> 25 mg/L	> 25 mg/L	6.25 mg/L (≈ 17.2 µM)	–
CCn1cc(C(=O)O)c(=O)c2cc(F)c(N3CCNCC3)nc21 [ENOXACIN]	–	0.1 mg/L (≈ 0.312 µM)	3.13 mg/L (≈ 9.77 µM)	0.78 mg/L (≈ 2.44 µM)	0.2 mg/L (≈ 0.624 µM)	0.2 mg/L (≈ 0.624 µM)	0.78 mg/L (≈ 2.44 µM)	0.2 mg/L (≈ 0.624 µM)	1.56 mg/L (≈ 4.87 µM)	–	3.13 mg/L (≈ 9.77 µM)	3.13 mg/L (≈ 9.77 µM)	0.2 mg/L (≈ 0.624 µM)	6.25 mg/L (≈ 19.5 µM)
CC1COc2c(N3CCN(C)CC3)c(F)cc3c(=O)c(C(=O)O)cn1c23 (centres undefined) [OFLOXACIN]	0.59 mg/L (≈ 1.63 µM)	0.05 mg/L (≈ 0.138 µM)	0.78 mg/L (≈ 2.16 µM)	0.39 mg/L (≈ 1.08 µM)	0.2 mg/L (≈ 0.553 µM)	0.1 mg/L (≈ 0.277 µM)	0.39 mg/L (≈ 1.08 µM)	0.1 mg/L (≈ 0.277 µM)	1.56 mg/L (≈ 4.32 µM)	–	1.56 mg/L (≈ 4.32 µM)	0.39 mg/L (≈ 1.08 µM)	0.1 mg/L (≈ 0.277 µM)	6.25 mg/L (≈ 17.3 µM)

Other lines, results leading:

IC50 (Nucleic Acid)	MIC (Klebsiella pneumoniae)	MIC [1]	MIC (Staphylococcus aureus [2])	MIC (Escherichia coli [3])	MIC (Bacillus subtilis)	MIC (Staphylococcus aureus [4])	MIC (Klebsiella aerogenes)	MIC (Pseudomonas aeruginosa)	MIC [5]	MIC (Enterococcus faecalis)	MIC [6]	MIC (Escherichia coli [7])	MIC (Burkholderia cepacia)	Compound
> 25 mg/L	6.25 mg/L (≈ 17.3 µM)	100 mg/L (≈ 277 µM)	100 mg/L (≈ 277 µM)	50 mg/L (≈ 138 µM)	25 mg/L (≈ 69.2 µM)	100 mg/L (≈ 277 µM)	50 mg/L (≈ 138 µM)	100 mg/L (≈ 277 µM)	–	100 mg/L (≈ 277 µM)	100 mg/L (≈ 277 µM)	50 mg/L (≈ 138 µM)	100 mg/L (≈ 277 µM)	CN1CCN(c2nc3c(cc2F)c(=O)c(C(=O)O)c2n3CCN2C)CC1
0.52 mg/L (≈ 1.43 µM)	0.05 mg/L (≈ 0.137 µM)	1.56 mg/L (≈ 4.28 µM)	0.39 mg/L (≈ 1.07 µM)	0.2 mg/L (≈ 0.549 µM)	0.1 mg/L (≈ 0.274 µM)	0.39 mg/L (≈ 1.07 µM)	0.2 mg/L (≈ 0.549 µM)	1.56 mg/L (≈ 4.28 µM)	–	6.25 mg/L (≈ 17.2 µM)	0.39 mg/L (≈ 1.07 µM)	0.2 mg/L (≈ 0.549 µM)	3.13 mg/L (≈ 8.59 µM)	CN1CCN(c2nc3c(cc2F)c(=O)c(C(=O)O)c2n3CCS2)CC1
